Measured values pooled from the literature.
Lines come from different studies, so protocols differ.
PSMB8: Proteasome subunit beta type-8 (PSMB8, Homo sapiens, UniProt P28062)
TYMS: Thymidylate synthase (TYMS, Homo sapiens, UniProt P04818)
DHODH: Dihydroorotate dehydrogenase (quinone), mitochondrial (DHODH, Homo sapiens, UniProt Q02127)
PTGS2: Prostaglandin G/H synthase 2 (PTGS2, Homo sapiens, UniProt P35354)

target | read-out | action | technique | time | notes | IC50 | Structure (SMILES)
PSMB8 | enzyme activity | inhibitor |  |  | lysate | > 10 µM | Cc1ncc(C(=O)N[C@@H](CC(C)C)C(=O)N[C@@H](CC2CCC(C)CC2)C(=O)N[C@H](/C=C/S(C)(=O)=O)Cc2ccc(CN)cc2)s1 (some centres unmarked)
Ephrin type-B receptor 3 (EPHB3, Homo sapiens, UniProt P54753) | enzyme activity | inhibitor |  |  |  | 2.54 µM | CN1CCN(c2ccc(Nc3ncc4cc(C#N)c(=O)n(C5CCCC5)c4n3)cc2)CC1
TYMS | enzyme activity | inhibitor |  |  |  | 80 µM | COC(=O)C1CCN(C(=O)c2ccc(NCc3cnc4nc(N)nc(N)c4n3)cn2)CC1
PSMB8 | enzyme activity | inhibitor |  |  | lysate | > 10 µM | Cc1ncc(C(=O)N[C@@H](CC(C)C)C(=O)N[C@@H](CC2CCC(C3CCCCC3)CC2)C(=O)N[C@H](/C=C/S(C)(=O)=O)Cc2ccc(CN)cc2)s1 (some centres unmarked)
Lysosomal acid glucosylceramidase (GBA1, Homo sapiens, UniProt P04062, R534H) | enzyme activity | inhibitor |  |  |  | 19 µM | Oc1ccc(Cl)cc1Nc1nc(NCC2CCCO2)c2ccccc2n1 (centres unmarked)
Protein arginine N-methyltransferase 7 (PRMT7, Homo sapiens, UniProt Q9NVM4) | enzyme activity | inhibitor | radiometric |  |  | < 2.4 µM | Nc1ncnc2c1ncn2[C@@H]1O[C@H](CSCCNC(=O)NCc2ccccc2)[C@@H](O)[C@H]1O
DHODH | enzyme activity | inhibitor | absorbance |  |  | > 100 µM | Cc1nc(Nc2ccc(S(F)(F)(F)(F)F)cc2)c2c(C(F)(F)F)noc2n1
TYMS | enzyme activity | inhibitor |  |  |  | 91.9 µM | CCOC(=O)C1CCN(C(=O)c2ccc(N(CC)Cc3cnc4nc(N)nc(N)c4n3)cc2)CC1
PTGS2 | enzyme activity | inhibitor |  |  |  | 0.14 µM | Cc1cccn2c(Nc3ccc(Cl)cc3)c(-c3ccc(S(C)(=O)=O)cc3)nc12
PSMB8 | enzyme activity | inhibitor |  |  | lysate | > 10 µM | Cc1ncc(C(=O)N[C@@H](CC(C)C)C(=O)N[C@@H](CC2CCCCC2)C(=O)N[C@H](/C=C/S(C)(=O)=O)Cc2ccc(CN)cc2)s1
UDP-glucuronosyltransferase 1A1 (UGT1A1, Homo sapiens, UniProt P22309) | enzyme activity | inhibitor |  | 90 min |  | 11.3 µM | CC(C)=CCC[C@@H](C)c1ccc(C)c(O)c1
PTGS2 | enzyme activity | inhibitor |  |  |  | 0.12 µM | Cc1ccc(Nc2c(-c3ccc(S(C)(=O)=O)cc3)nc3cccc(C)n23)cc1
Histone acetyltransferase KAT7 (KAT7, Homo sapiens, UniProt O95251) | enzyme activity | inhibitor | radiometric |  |  | > 100 µM | COc1ccc(S(=O)(=O)ON=C2C=C(C)C(=O)C(C)=C2)cc1
Dual specificity tyrosine-phosphorylation-regulated kinase 1B (DYRK1B, Homo sapiens, UniProt Q9Y463) | enzyme activity | inhibitor | FRET |  |  | 0.35 µM | COC[C@@H](C)NC1CCC(Nc2cc(-c3cccc(NCC4(C#N)CCOCC4)n3)c(Cl)cn2)CC1 (some centres unmarked)
TYMS | enzyme activity | inhibitor |  |  |  | 67 µM | Nc1nc(N)c2nc(CNc3ccc(C(=O)N4CCC(C(=O)O)CC4)cc3)cnc2n1
Serum paraoxonase/arylesterase 1 (PON1, Homo sapiens, UniProt P27169) | enzyme activity | inhibitor |  |  |  | 4.4 µM | Oc1ccc2ccccc2n1

target | read-out | action | technique | time | notes | IC50 | Structure (SMILES)
PSMB8 | enzyme activity | inhibitor |  |  | lysate | 3.14 µM | Cc1ncc(C(=O)N[C@H](C(=O)N[C@@H](CC(C)C)C(=O)N[C@H](/C=C/S(C)(=O)=O)Cc2ccc(CN)cc2)C2CCCCC2)s1
Dual specificity tyrosine-phosphorylation-regulated kinase 3 (DYRK3, Homo sapiens, UniProt O43781) | enzyme activity | inhibitor |  |  |  | > 10 µM | CCOc1ccc2c(-c3cc(C)nc(Nc4cc(OC)cc(C(F)(F)F)c4)n3)cnn2n1
Proteasome subunit beta type-8, chymotrypsin-like site (PSMB8, Homo sapiens, UniProt P28062) | enzyme activity | inhibitor |  |  |  | > 100 µM | O=c1c2cc(Br)c(Br)n2cc2n1CCC2
DHODH | enzyme activity | inhibitor | absorbance |  |  | > 100 µM | Cc1nc(NC2CCc3cc(Cl)ccc3C2)c2c(C)noc2n1 (centres unmarked)
PSMB8 | enzyme activity | inhibitor |  |  | lysate | 3.24 µM | Cc1ncc(C(=O)N[C@@H](CC(C)C)C(=O)N[C@@H](CC2CCC3CCCCC3C2)C(=O)N[C@H](/C=C/S(C)(=O)=O)Cc2ccc(CN)cc2)s1 (some centres unmarked)
DHODH | enzyme activity | inhibitor | absorbance |  |  | > 50 µM | Cc1nc(Nc2ccc(S(F)(F)(F)(F)F)cc2)c2c(C)noc2n1
PSMB8 | enzyme activity | inhibitor |  |  | lysate | > 10 µM | Cc1ncc(C(=O)N[C@@H](CC2CCC(C3CCCCC3)CC2)C(=O)N[C@@H](CC(C)C)C(=O)N[C@H](/C=C/S(C)(=O)=O)Cc2ccc(CN)cc2)s1 (some centres unmarked)
Ephrin type-A receptor 1 (EPHA1, Homo sapiens, UniProt P21709) | enzyme activity | inhibitor | radiometric |  |  | 0.285 µM | CCn1ncc2c1-c1cnc(N)c(c1)O[C@H](C)c1cc(F)ccc1-c1nn(C)nc1C2
PFKM (Oryctolagus cuniculus, UniProt P00511) | enzyme activity | inhibitor |  |  |  | 3.92 µM | O=C(O)C1=CC(=C(c2ccc(O)c(C(=O)O)c2)c2ccc(O)c(C(=O)O)c2)C=CC1=O
Alpha-1D adrenergic receptor (ADRA1D, Homo sapiens, UniProt P25100) | ligand displacement |  | radioligand |  |  | > 30 µM | CCOCc1nc(O)c(-c2nnc(Cc3ccc(Cl)cn3)o2)c(O)c1-c1c(OC)cccc1OC
Multidrug resistance-associated protein 1 (ABCC1, Homo sapiens, UniProt P33527) | transporter uptake | inhibitor | radiometric |  | cell membranes | 12.3 µM | C=C1/C(=C\C=C2/CCC[C@]3(C)[C@@H]([C@H](C)/C=C/[C@@H](O)C4CC4)CC[C@@H]23)C[C@@H](O)C[C@@H]1O
Caspase-7 (CASP7, Homo sapiens, UniProt P55210) | enzyme activity | inhibitor |  |  |  | 0.00175 µM | CC(=O)N[C@@H](CC(=O)O)C(=O)N[C@@H](CCC(=O)O)C(=O)N[C@H](C(=O)N[C@H](C=O)CC(=O)O)C(C)C
PSMB8 | enzyme activity | inhibitor |  |  | lysate | 0.555 µM | Cc1ncc(C(=O)N[C@@H](CC2CCCC3CCCCC32)C(=O)N[C@@H](CC(C)C)C(=O)N[C@H](/C=C/S(C)(=O)=O)Cc2ccc(CN)cc2)s1 (some centres unmarked)
Lysosomal acid glucosylceramidase (GBA1, Homo sapiens, UniProt P04062) | enzyme activity | inhibitor |  |  |  | 15 µM | CCCCCCCC(=O)N[C@H](CN1CCCC1)[C@H](O)c1ccc2c(c1)OCCO2
PSMB8 | enzyme activity | inhibitor |  |  | lysate | 3.98 µM | COc1ccc(C[C@H](NC(=O)[C@H](C)NC(=O)CN2CCOCC2)C(=O)N[C@@H](CC2CCC(OC)CC2)C(=O)[C@@]2(C)CO2)cc1 (some centres unmarked)
Fucose-binding lectin PA-IIL (lecB, Pseudomonas aeruginosa, UniProt Q9HYN5) | enzyme activity | inhibitor |  |  |  | 2.5 µM | C[C@@H]1O[C@H](CNS(=O)(=O)c2ccc(C#CC3CC3)s2)[C@@H](O)[C@H](O)[C@@H]1O
